# Measurements from ChEMBL document CHEMBL1212762, “In vivo activity of ceftobiprole in murine skin infections due to Staphylococcus aureus and Pseudomonas aeruginosa” (Antimicrob Agents Chemother, 2010).
# Columns and labels:
# [1] = test system: Pseudomonas aeruginosa; assay: Antimicrobial activity against Pseudomonas aeruginosa OC 4351 infected in immunocompromized SKH1 mouse assessed as log change in bacterial colony forming unit at 100 mg/kg/day, sc; assay type: functional; conditions: route subcutaneous
# Summary of the method: (§1)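 Female SKH1 hairless mice made neutropenic with ip cyclophosphamide (150 mg/kg 5 days and 100 mg/kg 1 day before infection). 0.2 ml s.c. Cytodex bead (0.1% vol/vol) inoculum in BHI: OC 4351 left flank, OC 4354 right flank. Drug s.c. at 1, 3, 25, 27 h postinfection. Killed at 48 h; skin homogenised in saline, plated on TSA 18 h 37°C; Δlog CFU/g versus inoculum. 5 mice/dose, run twice.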
# [2] = test system: Staphylococcus aureus; assay: Antimicrobial activity against methicillin-susceptible Staphylococcus aureus Smith OC 4172 infected immunocompetent SKH1 mouse assessed as lesion volume at 6.2 mg/kg/day, sc measured after 48 hrs postinfection (reference value: 1181 mm3); conditions: route subcutaneous
# [3] = test system: Pseudomonas aeruginosa; assay: Antimicrobial activity against Pseudomonas aeruginosa OC 4351 infected in immunocompromized SKH1 mouse assessed as log change in bacterial colony forming units at 25 mg/kg/day, sc; assay type: functional; conditions: route subcutaneous; summary of the method: as §1
# [4] = test system: Staphylococcus aureus; assay: Antimicrobial activity against methicillin-resistant Staphylococcus aureus OC 8525 infected in SKH1 mouse assessed as log change in bacterial colony forming unit per gram of skin tissue at 1.6 mg/kg/day, sc (reference value: 0.8 deltalog CFU); assay type: functional; conditions: route subcutaneous
# Summary of the method: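 Female hairless immunocompetent SKH1 mice were anaesthetised and injected s.c. with 0.2 ml Cytodex bead inoculum (0.1% vol/vol beads in BHI; 6.7–7.0 log10 CFU/mouse): MSSA OC 4172 in the left flank, MRSA OC 8525 in the right. Drug was given at 1, 3, 25 and 27 h post-infection. At 48 h, flank lesions were excised, weighed and homogenised in saline, then plated on TSA (18 h, 37°C). The value is Δlog CFU/g versus the inoculum, from 5 mice/dose, run twice and pooled.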
# [5] = fT>MIC in Staphylococcus aureus OC 8525 infected sc dosed SKH1 mouse administered in 24 hrs dosing interval; assay type: functional
# Summary of the method: (§2)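 Plasma levels came from female hairless SKH1 mice given single s.c. doses at the nape 24 h after flank s.c. infection with Cytodex beads. S. aureus work used immunocompetent mice. P. aeruginosa work used mice made neutropenic with cyclophosphamide i.p., 150 mg/kg at day −5 and 100 mg/kg at day −1. Drug assayed by HPLC with diode-array detection. Noncompartmental analysis.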
# [6] = test system: Staphylococcus aureus; assay: Antimicrobial activity against methicillin-susceptible Staphylococcus aureus Smith OC 4172 infected immunocompetent SKH1 mouse assessed as lesion volume at 1.6 mg/kg/day, sc measured after 48 hrs postinfection (reference value: 1181 mm3); conditions: route subcutaneous
# [7] = fT>MIC in Staphylococcus aureus OC 4172 infected sc dosed SKH1 mouse administered in 24 hrs dosing interval; assay type: functional; summary of the method: as §2
# [8] = test system: Plasma; assay: fAUC (0-infinity) in immunocompetent SKH1 mouse plasma at 50 mg/kg, sc; assay type: ADME, organism-based; parameters: dose 50 mg/kg, route subcutaneous; conditions: in vivo
# Summary of the method: (§3)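 Female SKH1 hairless mice, immunocompetent or cyclophosphamide-neutropenic, infected s.c. with MRSA OC 8525 or P. aeruginosa OC 4354 on the Cytodex beads (left flank), sterile beads on the right. Single dose 24 h later: s.c. at the nape, or linezolid 50 mg/kg oral. Plasma and skin (DMSO homogenate) sampled over time, HPLC with diode array.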
# [9] = test system: Staphylococcus aureus; assay: Antimicrobial activity against methicillin-resistant Staphylococcus aureus OC 8525 assessed as inhibition of growth by broth microdilution method; assay type: functional
# [10] = Half life in immunocompromized SKH1 mouse plasma at 50 mg/kg, sc; assay type: ADME, organism-based; parameters: dose 50 mg/kg, route subcutaneous
# [11] = fT>MIC in Staphylococcus aureus Smith OC 4172 infected sc dosed SKH1 mouse at 50 mg/kg, sc administered twice at 1 and 3 hrs after infection; assay type: functional; conditions: route subcutaneous
# [12] = fT>MIC in Pseudomonas aeruginosa OC 4354 infected sc dosed SKH1 mouse administered in 24 hrs dosing interval; assay type: functional; summary of the method: as §2
# [13] = test system: Plasma; assay: fAUC (0-infinity) in immunocompetent SKH1 mouse plasma at 12.5 mg/kg, sc; assay type: ADME, organism-based; parameters: dose 12.5 mg/kg, route subcutaneous; conditions: in vivo; summary of the method: as §3
# [14] = test system: Zone of skin; assay: fAUC (0-infinity) in Staphylococcus aureus infected immunocompromized SKH1 mouse skin at 50 mg/kg, sc; assay type: ADME, organism-based; parameters: dose 50 mg/kg, route subcutaneous; conditions: in vivo
# [15] = test system: Pseudomonas aeruginosa; assay: Antimicrobial activity against Pseudomonas aeruginosa OC 4354 infected in immunocompromized SKH1 mouse assessed as lesion volume at 1.6 mg/kg/day, sc measured after 48 hrs postinfection (reference value: 2195 mm3); assay type: functional; conditions: route subcutaneous
# [16] = Half life in Staphylococcus aureus infected immunocompetent SKH1 mouse skin at 50 mg/kg, sc; assay type: ADME, organism-based, Zone of skin; parameters: dose 50 mg/kg, route subcutaneous; summary of the method: as §3
# [17] = fT>MIC in Staphylococcus aureus OC 8525 infected sc dosed SKH1 mouse at 50 mg/kg, sc administered twice at 1 and 3 hrs after infection; assay type: functional; conditions: route subcutaneous
# [18] = Tmax in immunocompromized SKH1 mouse plasma at 50 mg/kg, sc; assay type: ADME, organism-based; parameters: dose 50 mg/kg, route subcutaneous; summary of the method: as §3
# [19] = test system: Pseudomonas aeruginosa; assay: Antimicrobial activity against Pseudomonas aeruginosa OC 4351 infected in immunocompromized SKH1 mouse assessed as lesion volume at 6.2 mg/kg/day, sc measured after 48 hrs postinfection (reference value: 2234 mm3); assay type: functional; conditions: route subcutaneous
# [20] = test system: Pseudomonas aeruginosa; assay: Antimicrobial activity against Pseudomonas aeruginosa OC 4351 infected in immunocompromized SKH1 mouse assessed as lesion volume at 100 mg/kg/day, sc measured after 48 hrs postinfection (reference value: 2234 mm3); assay type: functional; conditions: route subcutaneous
# [21] = test system: Zone of skin; assay: fAUC (0-infinity) in immunocompromized SKH1 mouse skin at 50 mg/kg, sc; assay type: ADME, organism-based; parameters: dose 50 mg/kg, route subcutaneous; conditions: in vivo; summary of the method: as §3
# [22] = test system: Zone of skin; assay: fCmax in Staphylococcus aureus infected […] SKH1 mouse skin at 50 mg/kg, sc; assay type: ADME, organism-based; parameters: dose 50 mg/kg, route subcutaneous; conditions: in vivo
# [23] = test system: Staphylococcus aureus; assay: Antimicrobial activity against methicillin-resistant Staphylococcus aureus OC 8525 infected immunocompetent SKH1 mouse assessed as lesion volume at 25 mg/kg/day, sc measured after 48 hrs postinfection (reference value: 1535 mm3); conditions: route subcutaneous
# [24] = test system: Pseudomonas aeruginosa; assay: Antimicrobial activity against Pseudomonas aeruginosa OC 4354 infected in immunocompromized SKH1 mouse assessed as log change in bacterial colony forming unit at 100 mg/kg/day, sc; assay type: functional; conditions: route subcutaneous; summary of the method: as §1
# [25] = fT>MIC in Pseudomonas aeruginosa OC 4351 infected sc dosed SKH1 mouse at 50 mg/kg, sc administered twice at 1 and 3 hrs after infection; assay type: functional; conditions: route subcutaneous
# [26] = test system: Staphylococcus aureus; assay: Antimicrobial activity against methicillin-susceptible Staphylococcus aureus Smith OC 4172 infected immunocompetent SKH1 mouse assessed as lesion volume at 25 mg/kg/day, sc measured after 48 hrs postinfection (reference value: 1181 mm3); conditions: route subcutaneous
# [27] = test system: Pseudomonas aeruginosa; assay: Antimicrobial activity against Pseudomonas aeruginosa OC 4351 infected in immunocompromized SKH1 mouse assessed as lesion volume at 25 mg/kg/day, sc measured after 48 hrs postinfection (reference value: 2234 mm3); assay type: functional; conditions: route subcutaneous
# [28] = test system: Pseudomonas aeruginosa; assay: Antimicrobial activity against Pseudomonas aeruginosa OC 4354 infected in immunocompromized SKH1 mouse assessed as lesion volume at 25 mg/kg/day, sc measured after 48 hrs postinfection (reference value: 2195 mm3); assay type: functional; conditions: route subcutaneous
# [29] = Half life in immunocompromized SKH1 mouse skin at 50 mg/kg, sc; assay type: ADME, organism-based, Zone of skin; parameters: dose 50 mg/kg, route subcutaneous; summary of the method: as §3
smiles,measurement,setting,value
Nc1nc(/C(=N/O)C(=O)N[C@@H]2C(=O)N3C(C(=O)O)=C(/C=C4\CCN([C@@H]5CCNC5)C4=O)CS[C@H]23)ns1 [CEFTOBIPROLE],deltalog10CFU,[1],-1.1
same,Activity,[2],885 mm3
same,deltalog10CFU,[3],-0.9
same,deltalog10CFU,[4],0.3
same,fT>MIC,[5],13.8%
same,Activity,[6],937 mm3
same,fT>MIC,[7],>17%
same,fAUC,[8],2336 µg·min/mL
same,MIC,[9],1 µg/mL
same,half-life,[10],13 min
same,fT>MIC,[11],>4 h
same,fT>MIC,[12],9.1%
same,fAUC,[13],481 µg·min/mL
same,fAUC,[14],704 µg·min/mL
same,Activity,[15],1833 mm3
same,half-life,[16],15 min
same,fT>MIC,[17],3.3 h
same,Tmax,[18],7.5 min
same,Activity,[19],847 mm3
same,Activity,[20],389 mm3
same,fAUC,[21],690 µg·min/mL
same,fCmax,[22],9 µg/g
same,Activity,[23],642 mm3
same,deltalog10CFU,[24],-1.4
same,fT>MIC,[25],2.2 h
same,Activity,[26],640 mm3
same,Activity,[27],552 mm3
same,Activity,[28],580 mm3
same,half-life,[29],30 min
